Assay results from ChEMBL document CHEMBL3758162, “Synthesis, biological characterization and molecular modeling insights of spirochromanes as potent HDAC inhibitors” (Eur J Med Chem, 2016).
pIC50: −log10 of the molar value.

What was measured:
[1] = Solubility of the compound at pH 4.5; format: physicochemical; conditions: buffer
CYP1A2 = target: T1, CYP1A2 (Homo sapiens, UniProt P05177); assay: Inhibition of human CYP1A2 using 3-cyano-7-ethoxycoumarin as substrate at 10 uM after 15 mins by fluorimetric analysis; format: ADME; conditions: probe 3-cyano-7-ethoxycoumarin
T1 sequence (P05177 whole entry): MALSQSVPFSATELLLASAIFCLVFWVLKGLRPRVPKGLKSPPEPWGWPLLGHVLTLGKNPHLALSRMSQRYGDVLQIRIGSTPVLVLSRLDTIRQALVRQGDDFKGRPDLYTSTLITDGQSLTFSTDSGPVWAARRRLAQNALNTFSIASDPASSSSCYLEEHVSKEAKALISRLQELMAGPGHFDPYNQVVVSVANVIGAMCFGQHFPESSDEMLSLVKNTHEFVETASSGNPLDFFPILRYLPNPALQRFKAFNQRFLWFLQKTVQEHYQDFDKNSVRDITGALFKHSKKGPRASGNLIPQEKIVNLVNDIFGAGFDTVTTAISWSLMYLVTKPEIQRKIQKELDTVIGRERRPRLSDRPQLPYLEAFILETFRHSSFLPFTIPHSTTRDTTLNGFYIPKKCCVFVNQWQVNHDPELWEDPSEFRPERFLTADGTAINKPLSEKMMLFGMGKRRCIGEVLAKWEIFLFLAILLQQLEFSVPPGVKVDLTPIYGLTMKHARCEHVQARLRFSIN
Outline: (§1)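 Test compounds at 10 µM in potassium phosphate buffer pH 7.4 with NADPH regenerating system (final 1.3 mM NADP⁺, 3.3 mM glucose 6-phosphate, 0.4 U/ml G6PDH); reaction started at 37 °C by adding Supersomes isoenzyme plus substrate. Enzyme and substrate amounts: CYP1A2 0.5 pmol, 5 µM CEC; CYP2C19 0.5 pmol, 25 µM CEC; CYP3A4 1 pmol, 50 µM BFC; CYP2D6 1.5 pmol, 1.5 µM AMMC. Stopped with acetonitrile/Tris base; fluorescence read; % inhibition versus enzyme without inhibitor; n≥2, mean.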

CYP2C19 = CYP2C19 (Homo sapiens, UniProt P33261); assay: Inhibition of human CYP2C19 using 3-cyano-7-ethoxycoumarin as substrate at 10 uM after 30 mins by fluorimetric analysis; format: ADME; conditions: probe 3-cyano-7-ethoxycoumarin; outline: as §1
CYP2D6 = CYP2D6 (Homo sapiens, UniProt P10635); assay: Inhibition of human CYP2D6 using 3-[2-(N,N-diethyl-N-methylamino)ethyl]-7-methoxy-4-methylcoumarin as substrate at 10 uM after 30 mins by fluorimetric analysis; format: ADME; outline: as §1
CYP3A4 = CYP3A4 (Homo sapiens, UniProt P08684); assay: Inhibition of human CYP3A4 using 7-benzyloxy-4-(trifluoromethyl)-coumarin as substrate at 10 uM after 30 mins by fluorimetric analysis; format: ADME; conditions: probe 7-benzyloxy-4-(trifluoromethyl)-coumarin; outline: as §1
Histone deacetylase = assay: Inhibition of HDAC in human HeLa cells nuclear extract using Fluor de lys as substrate after 15 mins by fluorometric analysis; format: cell-based
K562 = assay: Antiproliferative activity against human K562 cells assessed as cell viability after 72 hrs by CellTitre-Glo luminescent assay; format: functional, cell-based
A549 = assay: Antiproliferative activity against human A549 cells assessed as cell viability after 72 hrs by CellTitre-Glo luminescent assay; format: functional, cell-based
[2] = Antiproliferative activity against human HCT116 cells assessed as cell viability after 72 hrs by CellTitre-Glo luminescent assay; format: functional, cell-based, HCT-116
Histone deacetylase 2 [3] = target: T2, Histone deacetylase 2 (Homo sapiens, UniProt Q92769); assay: Inhibition of HDAC2 (unknown origin)
Histone deacetylase 3 [4] = target: T3, Histone deacetylase 3 (Homo sapiens, UniProt O15379); assay: Inhibition of HDAC3 (unknown origin)
[5] = target: T4, Protein deacetylase HDAC6 (Homo sapiens, UniProt Q9UBN7); assay: Inhibition of HDAC6 (unknown origin)
T4 sequence (Q9UBN7 whole entry): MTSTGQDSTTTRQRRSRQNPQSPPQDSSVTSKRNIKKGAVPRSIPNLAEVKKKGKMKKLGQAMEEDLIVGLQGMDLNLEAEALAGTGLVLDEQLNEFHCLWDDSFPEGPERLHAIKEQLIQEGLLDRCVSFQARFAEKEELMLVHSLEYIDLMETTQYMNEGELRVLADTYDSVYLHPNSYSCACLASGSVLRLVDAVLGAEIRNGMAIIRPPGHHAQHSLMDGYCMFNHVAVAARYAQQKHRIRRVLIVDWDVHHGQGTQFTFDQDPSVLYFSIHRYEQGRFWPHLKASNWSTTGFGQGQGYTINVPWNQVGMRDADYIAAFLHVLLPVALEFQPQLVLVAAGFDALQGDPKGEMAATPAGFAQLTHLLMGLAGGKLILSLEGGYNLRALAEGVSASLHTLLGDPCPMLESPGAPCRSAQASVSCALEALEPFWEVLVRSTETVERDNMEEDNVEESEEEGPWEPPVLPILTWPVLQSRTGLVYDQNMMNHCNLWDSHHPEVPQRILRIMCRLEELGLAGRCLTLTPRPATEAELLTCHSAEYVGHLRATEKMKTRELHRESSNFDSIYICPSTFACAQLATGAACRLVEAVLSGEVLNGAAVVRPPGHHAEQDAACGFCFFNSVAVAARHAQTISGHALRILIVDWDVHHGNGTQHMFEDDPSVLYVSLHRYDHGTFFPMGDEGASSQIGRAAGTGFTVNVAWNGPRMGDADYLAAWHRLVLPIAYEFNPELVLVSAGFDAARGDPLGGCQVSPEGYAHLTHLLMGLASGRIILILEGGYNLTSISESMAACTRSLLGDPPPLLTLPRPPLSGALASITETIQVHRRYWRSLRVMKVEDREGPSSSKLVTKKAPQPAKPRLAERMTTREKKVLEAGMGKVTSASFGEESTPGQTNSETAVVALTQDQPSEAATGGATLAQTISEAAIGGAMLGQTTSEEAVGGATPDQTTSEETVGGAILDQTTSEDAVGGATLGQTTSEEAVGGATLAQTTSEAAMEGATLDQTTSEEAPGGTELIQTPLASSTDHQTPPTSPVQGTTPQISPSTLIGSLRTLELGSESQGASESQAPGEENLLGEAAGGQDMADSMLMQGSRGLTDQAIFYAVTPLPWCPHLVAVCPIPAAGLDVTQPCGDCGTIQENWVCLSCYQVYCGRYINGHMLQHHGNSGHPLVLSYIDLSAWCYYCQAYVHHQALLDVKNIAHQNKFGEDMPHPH

[6] = Metabolic stability in mouse liver microsomes assessed as compound remaining at 1 uM preincubated for 10 mins measured after 30 mins by LC-MS/MS analysis; format: ADME; conditions: for remaining at 0.5 h, 1 µM: liver microsomes, read-out: Stability
Outline: (§2)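 Compound at 1 µM pre-incubated 10 min at 37 °C in potassium phosphate buffer pH 7.4 with 0.5 mg/mL mouse or human hepatic microsomes. Parent quantified by LC-MS/MS (ESI+, MRM, verapamil internal standard). % remaining = peak area at 30 min / area at 0 min × 100; n≥2, mean.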

Liver microsome = assay: (§3) Metabolic stability in human liver microsomes assessed as compound remaining at 1 uM preincubated for 10 mins measured after 30 mins by LC-MS/MS analysis; format: ADME; conditions: microsomes, 0.5 h, 1 µM; outline: as §2
Histone deacetylase 2 [7] = target: T2, Histone deacetylase 2; assay: Inhibition of recombinant human HDAC2 after 15 mins by fluorescence assay
Outline: (§4)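 Recombinant human HDAC2, 3 or 6 (20, 6 and […] respectively) diluted in assay buffer with inhibitor and 25 µM fluorogenic acetyl-lysine substrate; 15 min at room temperature, then developer 10 min; fluorescence read. Concentration–inhibition data fitted by non-linear regression to give IC50; replicates n≥2, mean shown.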

[8] = target: T4, Protein deacetylase HDAC6; assay: Inhibition of recombinant human HDAC6 after 15 mins by fluorescence assay; outline: as §4
[9] = as §3; format: ADME; conditions: liver microsomes, read-out: Stability; outline: as §2
Histone deacetylase 3 [10] = target: T3, Histone deacetylase 3; assay: Inhibition of recombinant human HDAC3 after 15 mins by fluorescence assay; outline: as §4

T2 sequence (Q92769 whole entry): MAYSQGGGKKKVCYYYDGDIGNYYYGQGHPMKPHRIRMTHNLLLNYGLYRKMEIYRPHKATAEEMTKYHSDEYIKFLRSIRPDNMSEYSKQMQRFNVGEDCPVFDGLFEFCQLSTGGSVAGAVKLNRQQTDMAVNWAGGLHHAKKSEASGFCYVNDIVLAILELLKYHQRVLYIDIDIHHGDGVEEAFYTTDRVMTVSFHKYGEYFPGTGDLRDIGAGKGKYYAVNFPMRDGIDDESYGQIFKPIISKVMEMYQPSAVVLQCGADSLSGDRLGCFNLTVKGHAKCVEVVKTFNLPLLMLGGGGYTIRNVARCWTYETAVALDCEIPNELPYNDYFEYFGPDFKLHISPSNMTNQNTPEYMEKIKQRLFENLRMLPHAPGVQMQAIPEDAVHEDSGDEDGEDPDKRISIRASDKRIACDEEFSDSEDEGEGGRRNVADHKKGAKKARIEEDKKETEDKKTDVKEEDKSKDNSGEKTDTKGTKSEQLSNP
T3 sequence (O15379 whole entry): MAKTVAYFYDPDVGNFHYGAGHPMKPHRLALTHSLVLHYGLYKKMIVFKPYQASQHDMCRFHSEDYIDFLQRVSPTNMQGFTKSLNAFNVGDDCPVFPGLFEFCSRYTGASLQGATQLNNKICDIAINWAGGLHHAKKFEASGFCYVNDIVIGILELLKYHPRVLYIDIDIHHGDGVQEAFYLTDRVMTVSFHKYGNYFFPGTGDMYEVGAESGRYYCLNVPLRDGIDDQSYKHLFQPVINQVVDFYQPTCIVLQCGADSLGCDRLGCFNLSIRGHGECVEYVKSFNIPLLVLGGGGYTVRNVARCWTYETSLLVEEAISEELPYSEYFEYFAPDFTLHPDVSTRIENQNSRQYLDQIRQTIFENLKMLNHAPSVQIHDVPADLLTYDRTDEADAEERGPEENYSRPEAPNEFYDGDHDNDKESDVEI
CYP2C19, sequence (P33261 whole entry): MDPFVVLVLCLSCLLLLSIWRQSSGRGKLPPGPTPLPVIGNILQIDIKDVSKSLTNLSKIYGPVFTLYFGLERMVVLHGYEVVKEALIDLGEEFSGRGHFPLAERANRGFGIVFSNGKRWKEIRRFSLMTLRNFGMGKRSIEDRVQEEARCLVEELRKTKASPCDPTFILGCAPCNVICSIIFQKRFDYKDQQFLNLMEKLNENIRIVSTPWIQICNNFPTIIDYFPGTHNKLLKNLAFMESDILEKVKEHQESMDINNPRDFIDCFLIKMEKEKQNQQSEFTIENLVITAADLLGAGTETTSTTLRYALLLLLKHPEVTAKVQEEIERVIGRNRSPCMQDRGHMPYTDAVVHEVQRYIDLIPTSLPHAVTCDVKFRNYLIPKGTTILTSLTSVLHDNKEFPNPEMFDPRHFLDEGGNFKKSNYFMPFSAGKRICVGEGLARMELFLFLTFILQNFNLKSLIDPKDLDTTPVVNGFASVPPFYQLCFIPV
CYP3A4, sequence (P08684 whole entry): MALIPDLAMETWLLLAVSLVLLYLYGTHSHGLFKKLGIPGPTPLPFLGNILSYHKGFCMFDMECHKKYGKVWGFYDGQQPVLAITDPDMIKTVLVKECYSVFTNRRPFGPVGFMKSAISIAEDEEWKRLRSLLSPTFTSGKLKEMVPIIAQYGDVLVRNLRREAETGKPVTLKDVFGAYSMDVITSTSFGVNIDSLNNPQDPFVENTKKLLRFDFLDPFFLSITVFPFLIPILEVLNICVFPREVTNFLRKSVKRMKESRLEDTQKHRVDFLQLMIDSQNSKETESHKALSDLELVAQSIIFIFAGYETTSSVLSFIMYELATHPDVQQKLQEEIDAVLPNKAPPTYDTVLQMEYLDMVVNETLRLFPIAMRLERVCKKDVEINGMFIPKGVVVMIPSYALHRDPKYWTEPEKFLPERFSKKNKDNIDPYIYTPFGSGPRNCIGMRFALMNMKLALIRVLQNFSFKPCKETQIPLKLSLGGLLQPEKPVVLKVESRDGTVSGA
CYP2D6, sequence (P10635 whole entry): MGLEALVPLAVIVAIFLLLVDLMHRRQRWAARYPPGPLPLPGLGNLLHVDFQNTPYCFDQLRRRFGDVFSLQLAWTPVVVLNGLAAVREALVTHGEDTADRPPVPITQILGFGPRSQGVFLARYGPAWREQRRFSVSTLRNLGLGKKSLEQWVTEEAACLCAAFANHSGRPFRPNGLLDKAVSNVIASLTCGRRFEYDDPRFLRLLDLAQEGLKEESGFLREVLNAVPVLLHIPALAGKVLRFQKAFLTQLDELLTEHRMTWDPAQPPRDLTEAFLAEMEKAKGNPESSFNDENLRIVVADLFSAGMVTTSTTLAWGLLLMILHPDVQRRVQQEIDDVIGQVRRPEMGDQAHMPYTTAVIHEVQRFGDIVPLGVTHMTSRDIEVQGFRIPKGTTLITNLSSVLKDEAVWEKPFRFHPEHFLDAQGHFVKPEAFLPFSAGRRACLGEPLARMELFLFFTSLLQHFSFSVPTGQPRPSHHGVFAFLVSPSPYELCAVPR

Row | SMILES | solubility [1] [µM] | inhibition at 0.25 h, 10 µM (CYP1A2) [%] | inhibition at 0.5 h, 10 µM (CYP2C19) [%] | inhibition at 0.5 h, 10 µM (CYP2D6) [%] | inhibition at 0.5 h, 10 µM (CYP3A4) [%] | IC50 (Histone deacetylase) [nM] | pIC50 (K562; k562) | pIC50 (A549; Homo sapiens, A549, 72 h) | remaining at 0.5 h, 1 µM [6] [%] | Stability (Liver microsome) [%] | remaining at 0.5 h, 1 µM [9] [%] | pIC50 (K562; Homo sapiens, K562, 72 h) | pIC50 ([2]; Homo sapiens, HCT-116, 72 h) | other results
1 | O=C(/C=C/c1ccc2c(c1)C(=O)CC1(CCN(Cc3ccccc3)C1)O2)NO (racemic) | > 500 | 5 | 39 | 70 | 69 | 52 | 6.57 | 6.41 | 27 | 24 | – | – | 7.14 | pIC50 (Histone deacetylase 2 [3]): 7.09; pIC50 (Histone deacetylase 3 [4]): 7.55; pIC50 [5]: 6.91
2 | O=C(/C=C/c1ccc2c(c1)C(=O)CC1(CCN(CCc3ccccc3)CC1)O2)NO | – | 13 | 42 | 41 | 40 | – | – | – | 57 | – | 66 | – | – | pIC50 (Histone deacetylase 2 [7]): 6.70; pIC50 [8]: 6.86
3 | O=C(/C=C/c1ccc2c(c1)C(=O)CC1(CCN(Cc3ccccc3)C1)O2)NO (stereo in doubt; 32j) | – | – | – | – | – | 37 | 6.89 | – | – | 11 | – | – | – | pIC50 (A549; a549): 6.52; pIC50 ([2]; hct-116): 7.15
4 | O=C(/C=C/c1ccc2c(c1)C(=O)CC1(CCCN(Cc3ccccc3)CC1)O2)NO (racemic) | – | – | – | – | – | 73 | – | 6.43 | 25 | – | 19 | 6.79 | 7.33 | pIC50 (Histone deacetylase 2 [3]): 7.14; pIC50 (Histone deacetylase 3 [4]): 7.52; pIC50 [5]: 6.82
5 | CN1CCCC2(CC(=O)c3cc(/C=C/C(=O)NO)ccc3O2)C1 (racemic) | > 500 | 5 | 12 | 14 | 51 | 237 | – | 6.99 | 72 | – | 42 | 7.25 | 7.20 | –

Further lines, with some results ahead:

Row | solubility [1] [µM] | inhibition at 0.25 h, 10 µM (CYP1A2) [%] | inhibition at 0.5 h, 10 µM (CYP2C19) [%] | inhibition at 0.5 h, 10 µM (CYP2D6) [%] | inhibition at 0.5 h, 10 µM (CYP3A4) [%] | IC50 (Histone deacetylase) [nM] | pIC50 (K562; k562) | pIC50 (A549; Homo sapiens, A549, 72 h) | remaining at 0.5 h, 1 µM [6] [%] | Stability (Liver microsome) [%] | remaining at 0.5 h, 1 µM [9] [%] | pIC50 (K562; Homo sapiens, K562, 72 h) | SMILES | pIC50 ([2]; Homo sapiens, HCT-116, 72 h) | other results
6 | – | – | – | – | – | 26 | 6.92 | – | – | 23 | – | – | O=C(/C=C/c1ccc2c(c1)C(=O)CC1(CCN(Cc3ccccc3)C1)O2)NO (single isomer, unassigned; (-)) | – | pIC50 (A549; a549): 6.48; pIC50 ([2]; hct-116): 7.18; Stability ([6]; microsomes, 0.5 h, 1 µM): 19%
7 | – | 5 | 61 | 43 | 34 | – | – | – | 47 | – | 63 | – | O=C(/C=C/c1ccc2c(c1)C(=O)CC1(CCN(Cc3ccc(F)cc3)CC1)O2)NO | – | pIC50 (Histone deacetylase 2 [7]): 6.49; pIC50 (Histone deacetylase 3 [10]): 7.04
8 | > 500 | 5 | 59 | 41 | 64 | 27 | – | 6.57 | 31 | – | 31 | 6.99 | O=C(/C=C/c1ccc2c(c1)C(=O)CC1(CCN(CCc3ccccc3)C1)O2)NO (racemic) | 7.37 | –
9 | > 500 | 8 | 68 | 74 | 84 | 62 | – | 6.62 | 27 | – | 51 | 7.34 | Cn1cc(CN2CC3(CC(=O)c4cc(/C=C/C(=O)NO)ccc4O3)C2)c2ccccc21 | 7.11 | –
